In ChEMBL document CHEMBL1137643, “In vitro and in vivo activities of novel fluoroquinolones alone and in combination with clarithromycin against clinically isolated Mycobacterium avium complex strains in Japan” (2007):
In brackets after ≈: the same amount, converted by molar mass.

What was measured:
Type in all cases: functional
[1] = test system: Mycobacterium avium complex sp.; test: Antimycobacterial activity against Mycobacterium avium complex N018 infected C57BL/6J mouse assessed as liver bacterial count at 100 mg/kg/day dosed through gavage route administered for 28 days post bacterial challenge measured 2 days after last dose
Summary of the method: (§1)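 Mice given 1.0 × 10^7 to 3.0 × 10^7 CFU in 100 μl via tail vein; daily gavage dosing began day 21 for 28 days; distilled-water controls. Sacrifice 48 h after last dose. Organ portions homogenized in 1 ml saline, diluted in 7H9, plated on 7H10; log10 CFU/organ, mean ± SEM, 5 mice/group. Experiment run twice; ANOVA with Fisher's PLSD.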

[2] = test system: Mycobacterium avium complex sp.; test: Antimycobacterial activity against Mycobacterium avium complex N016 infected C57BL/6J mouse assessed as spleen bacterial count at 100 mg/kg/day dosed through gavage route administered for 28 days post bacterial challenge measured 2 days after last dose; summary of the method: as §1
[3] = test system: Mycobacterium avium complex sp.; test: Antimycobacterial activity against Mycobacterium avium complex N084 after 14 days by broth microdilution method; conditions: N084, 336 h
Summary of the method: (§2)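 Broth microdilution in Middlebrook 7H9 (OADC, Tween 80, glycerol); twofold dilutions giving final 0.125–128 μg/ml; inoculum 1.0 × 10^5 CFU/well; 14 days at 37°C. MIC = lowest concentration completely inhibiting growth. Triplicate tests. Inocula from 7H10 agar colonies (21 days) subcultured in 7H9 for 7 days at 37°C, stored at −80°C.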

Mycobacterium avium [4] = test: Antimycobacterial activity against Mycobacterium avium JATA51-01 infected C57BL/6J mouse assessed as spleen bacterial count at 100 mg/kg/day dosed through gavage route administered for 28 days post bacterial challenge measured 2 days after last dose
Summary of the method: (§3)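 Mice infected via tail vein with 1.0 × 10^7 to 3.0 × 10^7 CFU in 100 μl saline; daily oral gavage started day 21, for 28 days; distilled-water controls; sacrificed 48 h after last dose; lungs, liver, spleen homogenized in saline, serially diluted in 7H9, plated on 7H10 agar; log10 CFU/organ, mean ± SEM, 5 mice/group; ANOVA with Fisher's PLSD; experiment done twice.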

[5] = test system: Mycobacterium intracellulare; test: Antimycobacterial activity against Mycobacterium intracellular JATA52-01 infected C57BL/6J mouse assessed as spleen bacterial count at 100 mg/kg/day dosed through gavage route administered for 28 days post bacterial challenge measured 2 days after last dose; summary of the method: as §1
[6] = test system: Mycobacterium avium complex sp.; test: Antimycobacterial activity against Mycobacterium avium complex N018 infected C57BL/6J mouse assessed as spleen bacterial count at 100 mg/kg/day dosed through gavage route administered for 28 days post bacterial challenge measured 2 days after last dose; summary of the method: as §1
[7] = test system: Mycobacterium avium complex sp.; test: Antimycobacterial activity against Mycobacterium avium complex N084 infected C57BL/6J mouse assessed as liver bacterial count at 100 mg/kg/day dosed through gavage route administered for 28 days post bacterial challenge measured 2 days after last dose; summary of the method: as §1
[8] = test system: Mycobacterium intracellulare; test: Antimycobacterial activity against Mycobacterium intracellular JATA52-01 infected C57BL/6J mouse assessed as liver bacterial count at 100 mg/kg/day dosed through gavage route administered for 28 days post bacterial challenge measured 2 days after last dose; summary of the method: as §1
[9] = test system: Mycobacterium intracellulare; test: Antimycobacterial activity against Mycobacterium intracellular JATA52-01 after 14 days by broth microdilution method; conditions: JATA52-01, 336 h; summary of the method: as §2
[10] = test system: Mycobacterium avium complex sp.; test: Antimycobacterial activity against Mycobacterium avium complex N016 infected C57BL/6J mouse assessed as liver bacterial count at 100 mg/kg/day dosed through gavage route administered for 28 days post bacterial challenge measured 2 days after last dose; summary of the method: as §1
Mycobacterium avium [11] = test: Antimycobacterial activity against Mycobacterium avium JATA51-01 infected C57BL/6J mouse assessed as liver bacterial count at 100 mg/kg/day dosed through gavage route administered for 28 days post bacterial challenge measured 2 days after last dose; summary of the method: as §3
[12] = test system: Mycobacterium avium complex sp.; test: Antimycobacterial activity against Mycobacterium avium complex after 14 days by broth microdilution method; conditions: 336 h; summary of the method: as §2
[13] = test system: Mycobacterium avium complex sp.; test: Antimycobacterial activity against Mycobacterium avium complex N016 after 14 days by broth microdilution method; conditions: N016, 336 h; summary of the method: as §2
[14] = test system: Mycobacterium avium complex sp.; test: Antimycobacterial activity against Mycobacterium avium complex N018 after 14 days by broth microdilution method; conditions: N018, 336 h; summary of the method: as §2
Mycobacterium avium [15] = test: Antimycobacterial activity against Mycobacterium avium JATA51-01 infected C57BL/6J mouse assessed as lung bacterial count at 100 mg/kg/day dosed through gavage route administered for 28 days post bacterial challenge measured 2 days after last dose; summary of the method: as §3
[16] = test system: Mycobacterium avium complex sp.; test: Antimycobacterial activity against Mycobacterium avium complex N084 infected C57BL/6J mouse assessed as spleen bacterial count at 100 mg/kg/day dosed through gavage route administered for 28 days post bacterial challenge measured 2 days after last dose; summary of the method: as §1
[17] = test system: Mycobacterium avium complex sp.; test: Antimycobacterial activity against Mycobacterium avium complex N084 infected C57BL/6J mouse assessed as lung bacterial count at 100 mg/kg/day dosed through gavage route administered for 28 days post bacterial challenge measured 2 days after last dose; summary of the method: as §1
Mycobacterium avium [18] = test: Antimycobacterial activity against Mycobacterium avium JATA51-01 after 14 days by broth microdilution method; conditions: JATA51-01, 336 h
Summary of the method: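 Broth microdilution in 7H9 (10% OADC, 0.05% Tween 80, 0.2% glycerol); twofold drug dilutions, final 0.125–128 μg/ml; inoculum 1.0 × 10^5 CFU/well from 7-day 37°C subculture of 21-day 7H10 colonies; 14 days at 37°C; MIC = lowest concentration with complete growth inhibition; triplicate.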

[19] = test system: Mycobacterium avium complex sp.; test: Antimycobacterial activity against Mycobacterium avium complex N016 infected C57BL/6J mouse assessed as lung bacterial count at 100 mg/kg/day dosed through gavage route administered for 28 days post bacterial challenge measured 2 days after last dose; summary of the method: as §1
[20] = test system: Mycobacterium avium complex sp.; test: Antimycobacterial activity against Mycobacterium avium complex N018 infected C57BL/6J mouse assessed as lung bacterial count at 100 mg/kg/day dosed through gavage route administered for 28 days post bacterial challenge measured 2 days after last dose; summary of the method: as §1
[21] = test system: Mycobacterium intracellulare; test: Antimycobacterial activity against Mycobacterium intracellular JATA52-01 infected C57BL/6J mouse assessed as lung bacterial count at 100 mg/kg/day dosed through gavage route administered for 28 days post bacterial challenge measured 2 days after last dose; summary of the method: as §1
[22] = test system: Mycobacterium intracellulare; test: Antimycobacterial activity against Mycobacterium intracellular JATA52-01 infected C57BL/6J mouse assessed as liver bacterial count at 200 mg/kg/day dosed through gavage route administered for 28 days post bacterial challenge measured 2 days after last dose; summary of the method: as §1
[23] = test system: Mycobacterium avium complex sp.; test: Antimycobacterial activity against Mycobacterium avium complex N016 infected C57BL/6J mouse assessed as liver bacterial count at 200 mg/kg/day dosed through gavage route administered for 28 days post bacterial challenge measured 2 days after last dose; summary of the method: as §1
Mycobacterium avium [24] = test: Antimycobacterial activity against Mycobacterium avium JATA51-01 infected C57BL/6J mouse assessed as lung bacterial count at 200 mg/kg/day dosed through gavage route administered for 28 days post bacterial challenge measured 2 days after last dose; summary of the method: as §3
[25] = test system: Mycobacterium avium complex sp.; test: Antimycobacterial activity against Mycobacterium avium complex N016 infected C57BL/6J mouse assessed as lung bacterial count at 200 mg/kg/day dosed through gavage route administered for 28 days post bacterial challenge measured 2 days after last dose; summary of the method: as §1
[26] = test system: Mycobacterium avium complex sp.; test: Antimycobacterial activity against Mycobacterium avium complex N018 infected C57BL/6J mouse assessed as spleen bacterial count at 200 mg/kg/day dosed through gavage route administered for 28 days post bacterial challenge measured 2 days after last dose; summary of the method: as §1
[27] = test system: Mycobacterium avium complex sp.; test: Antimycobacterial activity against Mycobacterium avium complex N084 infected C57BL/6J mouse assessed as spleen bacterial count at 200 mg/kg/day dosed through gavage route administered for 28 days post bacterial challenge measured 2 days after last dose; summary of the method: as §1
[28] = test system: Mycobacterium avium complex sp.; test: Antimycobacterial activity against Mycobacterium avium complex N084 infected C57BL/6J mouse assessed as liver bacterial count at 200 mg/kg/day dosed through gavage route administered for 28 days post bacterial challenge measured 2 days after last dose; summary of the method: as §1
[29] = test system: Mycobacterium intracellulare; test: Antimycobacterial activity against Mycobacterium intracellular JATA52-01 infected C57BL/6J mouse assessed as spleen bacterial count at 200 mg/kg/day dosed through gavage route administered for 28 days post bacterial challenge measured 2 days after last dose; summary of the method: as §1
Mycobacterium avium [30] = test: Antimycobacterial activity against Mycobacterium avium JATA51-01 infected C57BL/6J mouse assessed as liver bacterial count at 200 mg/kg/day dosed through gavage route administered for 28 days post bacterial challenge measured 2 days after last dose; summary of the method: as §3
[31] = test system: Mycobacterium avium complex sp.; test: Antimycobacterial activity against Mycobacterium avium complex N084 infected C57BL/6J mouse assessed as lung bacterial count at 200 mg/kg/day dosed through gavage route administered for 28 days post bacterial challenge measured 2 days after last dose; summary of the method: as §1
[32] = test system: Mycobacterium intracellulare; test: Antimycobacterial activity against Mycobacterium intracellular JATA52-01 infected C57BL/6J mouse assessed as lung bacterial count at 200 mg/kg/day dosed through gavage route administered for 28 days post bacterial challenge measured 2 days after last dose; summary of the method: as §1
Mycobacterium avium [33] = test: Antimycobacterial activity against Mycobacterium avium JATA51-01 infected C57BL/6J mouse assessed as spleen bacterial count at 200 mg/kg/day dosed through gavage route administered for 28 days post bacterial challenge measured 2 days after last dose; summary of the method: as §3
[34] = test system: Mycobacterium avium complex sp.; test: Antimycobacterial activity against Mycobacterium avium complex N018 infected C57BL/6J mouse assessed as liver bacterial count at 200 mg/kg/day dosed through gavage route administered for 28 days post bacterial challenge measured 2 days after last dose; summary of the method: as §1
[35] = test system: Mycobacterium avium complex sp.; test: Antimycobacterial activity against Mycobacterium avium complex N018 infected C57BL/6J mouse assessed as lung bacterial count at 200 mg/kg/day dosed through gavage route administered for 28 days post bacterial challenge measured 2 days after last dose; summary of the method: as §1
[36] = test system: Mycobacterium avium complex sp.; test: Antimycobacterial activity against Mycobacterium avium complex N016 infected C57BL/6J mouse assessed as spleen bacterial count at 200 mg/kg/day dosed through gavage route administered for 28 days post bacterial challenge measured 2 days after last dose; summary of the method: as §1

SMILES | log10cfu [1] | log10cfu [2] | MIC [3] | log10cfu (Mycobacterium avium [4]) | log10cfu [5] | log10cfu [6] | log10cfu [7] | log10cfu [8] | MIC [9] | log10cfu [10] | log10cfu (Mycobacterium avium [11]) | MIC90 [12] | MIC [13] | MIC [14] | log10cfu (Mycobacterium avium [15]) | log10cfu [16] | log10cfu [17] | MIC (Mycobacterium avium [18]) | log10cfu [19] | log10cfu [20] | further results
COc1c(N2CCNC(C)C2)c(F)cc2c(=O)c(C(=O)O)cn(C3CC3)c12 (stereo not drawn) [GATIFLOXACIN] | 7.21 | 6.81 | 1 µg/mL (≈ 2.66 µM) | 9.18 | 4.41 | 6.75 | 8 | 5.15 | 1 µg/mL (≈ 2.66 µM) | 6.6 | 9.91 | 4 µg/mL (≈ 10.7 µM) | 0.5 µg/mL (≈ 1.33 µM) | 1 µg/mL (≈ 2.66 µM) | 8.9 | 7.6 | 8.14 | 2 µg/mL (≈ 5.33 µM) | 5.48 | 5.96 | log10cfu [21]: 5.32
CC[C@H]1OC(=O)[C@H](C)[C@@H](O[C@H]2C[C@@](C)(OC)[C@@H](O)[C@H](C)O2)[C@H](C)[C@@H](O[C@@H]2O[C@H](C)C[C@H](N(C)C)[C@H]2O)[C@](C)(OC)C[C@@H](C)C(=O)[C@H](C)[C@@H](O)[C@]1(C)O [CLARITHROMYCIN] |  |  | 0.5 µg/mL (≈ 0.668 µM) |  |  |  |  |  | 0.5 µg/mL (≈ 0.668 µM) |  |  | 64 µg/mL (≈ 85.6 µM) | 2 µg/mL (≈ 2.67 µM) | 0.5 µg/mL (≈ 0.668 µM) |  |  |  | 2 µg/mL (≈ 2.67 µM) |  |  | log10cfu [22]: 3.2; log10cfu [23]: 5.91; log10cfu (Mycobacterium avium [24]): 7.1; log10cfu [25]: 3.94; log10cfu [26]: 4.06; log10cfu [27]: 4.3; log10cfu [28]: 4.58; log10cfu [29]: 3.16; log10cfu (Mycobacterium avium [30]): 8.12; log10cfu [31]: 5.28; log10cfu [32]: 3.17; log10cfu (Mycobacterium avium [33]): 7.1; log10cfu [34]: 5.03; log10cfu [35]: 2.18; log10cfu [36]: 5.36
C[C@H]1COc2c(N3CCN(C)CC3)c(F)cc3c(=O)c(C(=O)O)cn1c23.C[C@H]1COc2c(N3CCN(C)CC3)c(F)cc3c(=O)c(C(=O)O)cn1c23.O [LEVOFLOXACIN] |  |  | 8 µg/mL |  |  |  |  |  | 4 µg/mL |  |  | 16 µg/mL | 2 µg/mL | 4 µg/mL |  |  |  | 4 µg/mL |  |  | log10cfu [22]: 5.16; log10cfu [23]: 6.52; log10cfu (Mycobacterium avium [24]): 9.01; log10cfu [25]: 5.48; log10cfu [26]: 6.82; log10cfu [27]: 7.58; log10cfu [28]: 7.77; log10cfu [29]: 4.48; log10cfu (Mycobacterium avium [30]): 9.92; log10cfu [31]: 7.82; log10cfu [32]: 5.47; log10cfu (Mycobacterium avium [33]): 9.38; log10cfu [34]: 7.4; log10cfu [35]: 6.01; log10cfu [36]: 6.72
COc1c(N2C[C@@H]3CCCN[C@@H]3C2)c(F)cc2c(=O)c(C(=O)O)cn(C3CC3)c12 [MOXIFLOXACIN] | 7.09 | 6.6 | 0.5 µg/mL (≈ 1.25 µM) | 9.18 | 4.15 | 6.6 | 7.78 | 4.76 | 0.5 µg/mL (≈ 1.25 µM) | 6.53 | 9.68 | 2 µg/mL (≈ 4.98 µM) | 0.5 µg/mL (≈ 1.25 µM) | 0.5 µg/mL (≈ 1.25 µM) | 8.83 | 7.39 | 7.9 |  | 5.35 | 5.79 | log10cfu [21]: 4.83
